# In publication PMC5756105 (Journal of proteome research, 2017):
# Structures can show the parent of a compound that is named as a salt. Where two headings read alike, the source gives them in different places.
# Columns and labels:
# [1] = tested on: hMSCs; experiment: CCK-8 cell viability assay on 96-well plates, basal hMSCs; type: cell-based, human; conditions: for reduction in toxicity from basal hMSCs to their osteogenic progenies: basal hMSCs vs OD1-OD6; for IC50: read-out: IC50 hMSC
# [2] = tested on: hiPSCs; experiment: CCK-8 cell viability assay on 96-well plates, basal hiPSCs; type: cell-based, human; conditions: for higher sensitivity of hiPSCs compared to basal hMSCs: ratio of IC50, hiPSCs vs basal hMSCs; for IC50: read-out: IC50 hiPSC; for dependency of effects on stages of hepatogenic differentiation of hiPSCs: Phase I-III
# [3] = tested on: basal hMSCs; experiment: qHTS CellTiter-Glo viability assay in 1536-well format, basal hMSCs; type: cell-based, human; conditions: qHTS CTG, basal vs osteogenesis day 1
# Method in brief: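 hMSCs were seeded at 500 cells/well directly in basal or osteogenic differentiation medium (osteogenesis day 1 arm) and held 24 h at 37°C/5% CO₂. A LOPAC library was then added at seven concentrations (0.0029–46 μM, 1:5 serial dilutions) for 48 h. ATP was read by CellTiter-Glo luminescence after 30 min at room temperature. IC₅₀ and efficacy came from dose-response curves, with hit cutoffs of efficacy ≥ 50% and IC₅₀ ≤ 20 μM.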
# [4] = tested on: hMSC-OD3; experiment: CCK-8 cell viability assay on 96-well plates, hMSCs osteogenesis Day 3; type: cell-based; conditions: Homo sapiens, read-out: IC50 hMSC-OD3
# [5] = tested on: hepatic differentiation Phase II cells; type: cell-based; conditions: Homo sapiens, HepA, 48 h, read-out: IC50 Hepa Diff Phase II
# [6] = tested on: hMSC-OD1; experiment: CCK-8 cell viability assay on 96-well plates, hMSCs osteogenesis Day 1; type: cell-based; conditions: Homo sapiens, read-out: IC50 hMSC-OD1
# [7] = tested on: hepatic differentiation Phase I cells; experiment: CCK-8 cell viability assay, hiPSCs at end of hepatogenic differentiation Phase I; type: cell-based; conditions: Homo sapiens, HepA, 48 h, read-out: IC50 Hepa Diff Phase I
# [8] = tested on: hepatic differentiation Phase III cells; type: cell-based; conditions: Homo sapiens, HepA, 48 h, read-out: IC50 Hepa Diff Phase III
# [9] = tested on: hMSC-OD6; experiment: CCK-8 cell viability assay on 96-well plates, hMSCs osteogenesis Day 6; type: cell-based; conditions: Homo sapiens, read-out: IC50 hMSC-OD6
# [10] = basal hMSCs, 48-hour treatment, CCK-8, mean ± s.e.m., n=3
# [11] = basal hiPSCs, 48-hour treatment, CCK-8, mean ± s.e.m., n=3
SMILES,reduction in toxicity from basal hMSCs to their osteogenic progenies [1],"IC50 [1, 10]",higher sensitivity of hiPSCs compared to basal hMSCs [2],"IC50 [2, 11]",toxicity to basal hMSCs versus osteogenic hMSCs in primary screening [3],differentiation-stage dependency of toxicity on hMSCs ([1]; basal hMSCs vs OD1 to OD6),IC50 [4],IC50 [5],"decrease in toxicity from basal to OD6 ([1]; hMSCs, basal vs OD6, p<0.001)",IC50 [6],"IC50 ([2]; Homo sapiens, 48 h)",dependency of effects on stages of hepatogenic differentiation of hiPSCs [2],IC50 [7],IC50 [8],IC50 [9],"IC50 ([1]; Homo sapiens, 48 h)"
CC[n+]1c(/C=C/C=C2/N(C)c3ccccc3C2(C)C)sc2ccccc21.[I-] [AC-93253],3~4 fold,3.94 ± 1.18 µM,more than 30 times,0.09 ± 0.038 µM,much higher toxicity,–,–,–,–,–,–,–,–,–,–,–
O=C1C(SCCO)=C(SCCO)C(=O)c2ccccc21 [NSC 95397],–,6.55 ± 1.76 µM,–,6.91 ± 3.01 µM,–,not differentiation-stage dependent,–,–,–,–,–,–,–,–,–,–
"CC(=O)[C@]1(O)Cc2c(O)c3c(c(O)c2[C@@H](O[C@H]2C[C@H](N)[C@H](O)[C@H](C)O2)C1)C(=O)c1ccccc1C3=O [Idarubicin, idarubicin hydrochloride]",–,0.38 ± 0.074 µM,more than 30 times,–,–,–,7.43 ± 4.56 µM,1.25 ± 0.23 µM,28 fold,2.96 ± 0.22 µM,0.004 ± 0.001 µM,significantly dependent,0.07 ± 0.003 µM,4.99 ± 1.38 µM,10.8 ± 0.43 µM,–
"C[C@@]12C(=O)OC(=O)[C@]1(C)[C@H]1CC[C@@H]2O1 [Cantharidin, cantharidin]",3~4 fold,–,–,–,–,–,4.95 ± 1.33 µM,2.58 ± 0.28 µM,–,3.98 ± 0.69 µM,4.36 ± 1.4 µM,not significantly dependent,2.7 ± 0.49 µM,1.12 ± 0.34 µM,6.17 ± 2.55 µM,1.54 ± 0.5 µM
